For test [1], the target named is Leucine-rich repeat serine/threonine-protein kinase 2 (Mus musculus) (UniProt Q5S006). In words: In vivo inhibition of LRRK2 in C57Bl/6 mouse kidney assessed as reduction in pSer935 LRRK2 administered for 11 days by Western blotting analysis. It counts as functional, organism-based. The settings on record: time 11.0 day. The gist of the method:
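Same 11-day in-diet design in male C57Bl/6 mice: 3-120 mg/kg/day or untreated diet, killed 4, 8 or 24 h after dark-cycle onset, n = 5 per group. Kidneys dissected for Western blot of pSer935 and total LRRK2, with total LRRK2 detected by MJFF-2 antibody.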
On the technique in general: A western blot detects proteins with antibodies after separation by electrophoresis.

In test [2] the test system is Mus musculus. In words: Effect on behavioral changes in 14 weeks old MitoPark mouse striatum assessed as TH level at 30 mg/kg/day by […] relative to control. It counts as functional. An outline of the steps: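 Striatal protein (20 μg) from diet-treated MitoPark and wild-type mice was denatured at 70 °C for 10 min and run on 3-8% Tris-acetate gels. Blots were probed with anti-tyrosine hydroxylase and anti-GAPDH overnight at 4 °C, then an HRP secondary. TH is expressed as % of control.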

Calls of active or inactive are those of the source. The calls are words filed in the database; no cut-off is given here.

Leucine-rich repeat serine/threonine-protein kinase 2 (Mus musculus), sequence (Q5S006 whole entry): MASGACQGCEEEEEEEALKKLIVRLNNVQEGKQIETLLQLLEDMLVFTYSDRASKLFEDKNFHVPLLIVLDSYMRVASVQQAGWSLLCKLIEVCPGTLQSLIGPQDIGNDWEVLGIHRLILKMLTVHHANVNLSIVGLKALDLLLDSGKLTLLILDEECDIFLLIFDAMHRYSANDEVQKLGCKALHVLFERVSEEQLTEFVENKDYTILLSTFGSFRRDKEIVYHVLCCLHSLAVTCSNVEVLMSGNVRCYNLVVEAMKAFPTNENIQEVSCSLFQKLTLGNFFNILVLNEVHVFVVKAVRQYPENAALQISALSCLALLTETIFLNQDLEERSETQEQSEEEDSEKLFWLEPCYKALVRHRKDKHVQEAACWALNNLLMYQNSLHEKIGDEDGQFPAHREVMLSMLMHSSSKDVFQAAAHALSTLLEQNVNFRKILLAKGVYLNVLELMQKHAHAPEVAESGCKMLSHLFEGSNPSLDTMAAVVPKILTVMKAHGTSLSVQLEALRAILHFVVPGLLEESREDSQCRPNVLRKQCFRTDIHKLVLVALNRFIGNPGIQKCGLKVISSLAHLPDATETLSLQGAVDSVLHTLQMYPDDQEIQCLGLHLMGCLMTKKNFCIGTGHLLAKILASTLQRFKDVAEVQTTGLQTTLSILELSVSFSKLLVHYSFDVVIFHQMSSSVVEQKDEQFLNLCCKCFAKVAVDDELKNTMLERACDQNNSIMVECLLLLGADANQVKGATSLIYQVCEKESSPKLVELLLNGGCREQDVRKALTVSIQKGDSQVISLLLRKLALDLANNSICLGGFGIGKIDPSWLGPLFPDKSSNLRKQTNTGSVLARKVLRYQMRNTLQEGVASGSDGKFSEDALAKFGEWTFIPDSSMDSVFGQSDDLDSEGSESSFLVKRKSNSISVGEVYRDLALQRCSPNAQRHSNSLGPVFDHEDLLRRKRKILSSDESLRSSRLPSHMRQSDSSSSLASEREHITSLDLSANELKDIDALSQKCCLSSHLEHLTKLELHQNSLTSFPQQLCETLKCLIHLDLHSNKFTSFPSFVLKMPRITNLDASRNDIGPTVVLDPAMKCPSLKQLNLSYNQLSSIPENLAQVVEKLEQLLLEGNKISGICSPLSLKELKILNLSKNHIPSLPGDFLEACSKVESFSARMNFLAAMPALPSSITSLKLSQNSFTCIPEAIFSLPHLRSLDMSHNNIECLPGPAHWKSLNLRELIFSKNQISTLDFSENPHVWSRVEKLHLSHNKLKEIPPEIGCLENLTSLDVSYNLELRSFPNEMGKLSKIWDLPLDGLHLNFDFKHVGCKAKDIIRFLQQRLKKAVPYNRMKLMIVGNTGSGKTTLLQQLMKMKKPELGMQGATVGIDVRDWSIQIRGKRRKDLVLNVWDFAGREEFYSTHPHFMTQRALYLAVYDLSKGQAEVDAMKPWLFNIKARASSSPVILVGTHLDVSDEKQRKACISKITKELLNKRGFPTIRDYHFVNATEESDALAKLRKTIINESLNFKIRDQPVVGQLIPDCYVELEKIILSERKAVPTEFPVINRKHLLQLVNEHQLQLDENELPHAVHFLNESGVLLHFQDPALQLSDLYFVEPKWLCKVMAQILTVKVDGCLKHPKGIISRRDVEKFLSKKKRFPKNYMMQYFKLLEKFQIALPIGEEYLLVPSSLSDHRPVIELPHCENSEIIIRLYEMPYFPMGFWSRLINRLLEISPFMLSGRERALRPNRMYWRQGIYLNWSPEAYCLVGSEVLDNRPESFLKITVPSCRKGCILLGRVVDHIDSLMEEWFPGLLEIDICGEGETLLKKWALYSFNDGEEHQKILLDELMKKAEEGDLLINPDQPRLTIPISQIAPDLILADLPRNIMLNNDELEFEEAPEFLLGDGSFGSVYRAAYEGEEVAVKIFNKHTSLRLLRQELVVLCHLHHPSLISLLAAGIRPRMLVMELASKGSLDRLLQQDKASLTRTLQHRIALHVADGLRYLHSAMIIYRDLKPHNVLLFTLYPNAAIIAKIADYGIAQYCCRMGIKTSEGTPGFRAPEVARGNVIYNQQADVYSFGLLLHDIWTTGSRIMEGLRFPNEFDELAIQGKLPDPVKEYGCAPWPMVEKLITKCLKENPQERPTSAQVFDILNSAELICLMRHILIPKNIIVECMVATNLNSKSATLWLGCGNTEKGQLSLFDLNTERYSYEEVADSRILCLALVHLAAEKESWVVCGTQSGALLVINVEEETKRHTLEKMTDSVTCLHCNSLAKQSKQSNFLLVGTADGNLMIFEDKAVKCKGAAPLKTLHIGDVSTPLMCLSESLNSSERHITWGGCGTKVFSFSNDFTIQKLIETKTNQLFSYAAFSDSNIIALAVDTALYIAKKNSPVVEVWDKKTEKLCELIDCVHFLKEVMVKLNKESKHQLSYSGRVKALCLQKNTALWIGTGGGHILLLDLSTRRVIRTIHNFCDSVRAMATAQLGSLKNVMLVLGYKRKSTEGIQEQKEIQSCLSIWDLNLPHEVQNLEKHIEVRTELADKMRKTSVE

Take `C[C@@H]1CN(c2cc(-c3n[nH]c4ccc(OC5(C)CC5)cc34)ncn2)C[C@H](C)O1` [MLi-2]: the inhibition result in test [1] is “Active”. The Activity in test [2] is listed as 42.6%.

(Values after ChEMBL document CHEMBL5653623 (J Pharmacol Exp Ther, 2015).)
